Consider 18 compounds from ChEMBL document CHEMBL1144696, “Overcoming drug resistance to heme-targeted antimalarials by systematic side chain variation of 7-chloro-4-aminoquinolines” (J Med Chem, 2008).

For experiment [1], the system named is Plasmodium falciparum. The experiment in a line: Antiplasmodial activity against chloroquine-resistant Plasmodium falciparum Dd2 after 72 hrs by SYBR green 1 assay. The experiment is classed as functional, organism-based. To be noted: Dd2, 72 h. The essentials: (§1)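 P. falciparum growth inhibition measured by SYBR Green I intercalation. Each strain was tested separately. IC50 calculated from triplicate experiments. Values are averages of two separate determinations, each run in triplicate.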

In experiment [2] the test system is Plasmodium falciparum. Briefly: Selectivity for chloroquine-resistant Plasmodium falciparum Dd2 over chloroquine-sensitive Plasmodium falciparum HB3 as IC50 ratio by SYBR green assay. The class given is functional. In short, it runs like this:
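Selectivity index is IC50 for Dd2 divided by IC50 for HB3. Both IC50s come from the SYBR Green I assay, averaging two determinations each run in triplicate.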

Experiment [3] relates to Plasmodium falciparum. The experiment in a line: Antiplasmodial activity against chloroquine-sensitive Plasmodium falciparum GCO3 after 72 hrs by SYBR green 1 assay. To be noted: GCO3, 72 h. The class given is functional, organism-based. In short, it runs like this:
as §1

In experiment [4] the test system is Plasmodium falciparum. Briefly: Antiplasmodial activity against chloroquine-resistant Plasmodium falciparum FCB after 72 hrs by SYBR green 1 assay. The experiment is classed as functional, organism-based. The essentials:
as §1

Experiment [5] concerns Plasmodium falciparum. The experiment in a line: Selectivity index for chloroquine-resistant Plasmodium falciparum FCB to chloroquine-sensitive Plasmodium falciparum GCO3 by SYBR green IC50 ratio. The class given is functional.
Experiment [6] concerns Plasmodium falciparum. Briefly: Antiplasmodial activity against chloroquine-sensitive Plasmodium falciparum HB3 after 72 hrs by SYBR green 1 assay. The experiment is classed as functional, organism-based. Particulars: HB3, 72 h. The essentials:
as §1

Broadly, the IC50 is the concentration that inhibits the measured activity by half. Read a high IC50 as weaker potency in that assay. `CC(C)NC1CCC(Nc2ccnc3cc(Cl)ccc23)CC1` (centres undefined): the IC50 in the experiment on Plasmodium falciparum [1] was 0.0757 µM; with Plasmodium falciparum [3] it was 0.0195 µM; in the experiment with Plasmodium falciparum [4], 0.066 µM; with Plasmodium falciparum [6] it was 0.0313 µM. Besides, the “Ratio IC50” value in the experiment with Plasmodium falciparum [2] was 2.42; with Plasmodium falciparum [5], 3.89.

Take `CC(C)N(CCCN(CCCN(C(C)C)C(C)C)c1ccnc2cc(Cl)ccc12)C(C)C`: the IC50 with Plasmodium falciparum [1] is 0.0998 µM; with Plasmodium falciparum [3], 0.0424 µM; in the experiment on Plasmodium falciparum [4], 0.104 µM; with Plasmodium falciparum [6] it was 0.0441 µM. The “Ratio IC50” value with Plasmodium falciparum [2] was found to be 2.26; in the experiment with Plasmodium falciparum [5], 2.45.

Take `CCN(CC)CCCN(CC)CCNc1ccnc2cc(Cl)ccc12`: the IC50 worked out at 0.0312 µM in the experiment on Plasmodium falciparum [1], 0.0377 µM in the experiment with Plasmodium falciparum [3], 0.0527 µM with Plasmodium falciparum [4] and 0.0273 µM with Plasmodium falciparum [6].

Consider `CCN(CC)CCCNCCCCNc1ccnc2cc(Cl)ccc12`, for which the IC50 in the experiment on Plasmodium falciparum [1] was determined as 0.17 µM; in the experiment with Plasmodium falciparum [3], 0.139 µM; in the experiment on Plasmodium falciparum [4] it was 0.189 µM; with Plasmodium falciparum [6] it was 0.0725 µM. Also, the “Ratio IC50” value is on record as 2.34 in the experiment on Plasmodium falciparum [2] and 1.36 in the experiment on Plasmodium falciparum [5].

In the case of `CCN(CC)CCCNCCCCCCNc1ccnc2cc(Cl)ccc12`, the IC50 in the experiment on Plasmodium falciparum [1] was determined as 0.269 µM; with Plasmodium falciparum [3], 0.129 µM; in the experiment with Plasmodium falciparum [4], 0.216 µM; in the experiment with Plasmodium falciparum [6], 0.0828 µM. Further, the entries for the “Ratio IC50” value in the experiment with Plasmodium falciparum [2] and in the experiment with Plasmodium falciparum [5] were 3.25 and 1.67, respectively.

For the compound `CCN(CC)CCCNCCNc1ccnc2cc(Cl)ccc12`, the IC50 turned out to be 0.129 µM in the experiment with Plasmodium falciparum [1], 0.118 µM with Plasmodium falciparum [3], 0.146 µM with Plasmodium falciparum [4] and 0.0292 µM with Plasmodium falciparum [6].

On to `CCN(CC)CCCNCCCNc1ccnc2cc(Cl)ccc12`, for which the IC50 in the experiment with Plasmodium falciparum [1] amounted to 0.0563 µM; in the experiment with Plasmodium falciparum [3], 0.0648 µM; in the experiment with Plasmodium falciparum [4], 0.0737 µM; in the experiment on Plasmodium falciparum [6] it was 0.0273 µM. For the same compound, the “Ratio IC50” value with Plasmodium falciparum [2] is given as 2.06; in the experiment on Plasmodium falciparum [5] it was 1.14.

As to `CC(C)N(CCCCN(CCCCN(C(C)C)C(C)C)c1ccnc2cc(Cl)ccc12)C(C)C`, the IC50 in the experiment with Plasmodium falciparum [1] is 2.55 µM; with Plasmodium falciparum [3], 1.51 µM; in the experiment on Plasmodium falciparum [4], 2.23 µM; in the experiment with Plasmodium falciparum [6], 1.31 µM. The “Ratio IC50” value with Plasmodium falciparum [2] was 1.94; in the experiment on Plasmodium falciparum [5], 1.47.

Regarding `CCN(CC)CCCCN(CCCCN(CC)CC)c1ccnc2cc(Cl)ccc12`, the IC50 with Plasmodium falciparum [1] turned out to be 0.882 µM; in the experiment on Plasmodium falciparum [3], 0.517 µM; in the experiment on Plasmodium falciparum [4] it was 1.06 µM; in the experiment on Plasmodium falciparum [6], 0.716 µM. Moreover, the “Ratio IC50” value in the experiment on Plasmodium falciparum [2] is on record as 1.23; with Plasmodium falciparum [5], 2.05.

Turning to `CCN(CC)CCCN(CC)CCCCCNc1ccnc2cc(Cl)ccc12`, the IC50 in the experiment with Plasmodium falciparum [1] is 0.0434 µM; in the experiment on Plasmodium falciparum [3], 0.0552 µM; in the experiment with Plasmodium falciparum [4] it was 0.0668 µM; with Plasmodium falciparum [6], 0.0157 µM. In addition, the “Ratio IC50” value in the experiment on Plasmodium falciparum [2] is 2.76; in the experiment with Plasmodium falciparum [5] it was 1.21.

Regarding `CCN(CC)CCCN(CC)CCCNc1ccnc2cc(Cl)ccc12`, the IC50 with Plasmodium falciparum [1] stood at 0.0281 µM; in the experiment with Plasmodium falciparum [3] it was 0.0276 µM; in the experiment with Plasmodium falciparum [4], 0.0491 µM; with Plasmodium falciparum [6], 0.0212 µM. Moreover, the “Ratio IC50” value was 1.33 with Plasmodium falciparum [2] and 1.78 in the experiment with Plasmodium falciparum [5].

Regarding `CCN(CC)C1CCCC(Nc2ccnc3cc(Cl)ccc23)C1` (centres undefined), the IC50 turned out to be 0.08 µM in the experiment with Plasmodium falciparum [1], 0.0406 µM in the experiment with Plasmodium falciparum [3], 0.113 µM with Plasmodium falciparum [4] and 0.0263 µM in the experiment with Plasmodium falciparum [6]. The “Ratio IC50” value in the experiment on Plasmodium falciparum [2] is listed as 3.04; in the experiment on Plasmodium falciparum [5], 2.78.

On to `CCN(CC)CCCN(CC)CCCCNc1ccnc2cc(Cl)ccc12`, for which the IC50 in the experiment with Plasmodium falciparum [1] came to 0.0846 µM; in the experiment with Plasmodium falciparum [3] it was 0.0874 µM; with Plasmodium falciparum [4], 0.156 µM; with Plasmodium falciparum [6], 0.0241 µM. In addition, the figures for the “Ratio IC50” value in the experiment with Plasmodium falciparum [2] and in the experiment on Plasmodium falciparum [5] were 3.52 and 1.78, respectively.

As to `CC(C)NC1CCCC(Nc2ccnc3cc(Cl)ccc23)C1` (centres undefined), the IC50 was 0.0761 µM with Plasmodium falciparum [1], 0.0261 µM in the experiment on Plasmodium falciparum [3], 0.11 µM in the experiment on Plasmodium falciparum [4] and 0.0278 µM with Plasmodium falciparum [6]. The “Ratio IC50” value in the experiment with Plasmodium falciparum [2] is 2.74; with Plasmodium falciparum [5] it was 4.21.

For the compound `CCN(CC)CCCNCCCCCNc1ccnc2cc(Cl)ccc12`, the IC50 worked out at 0.103 µM with Plasmodium falciparum [1], 0.0687 µM with Plasmodium falciparum [3], 0.0973 µM with Plasmodium falciparum [4] and 0.046 µM in the experiment on Plasmodium falciparum [6]. Besides, the “Ratio IC50” value in the experiment with Plasmodium falciparum [2] stood at 2.25; in the experiment with Plasmodium falciparum [5] it was 1.42.

As to `CCN(CC)CCCN(CC)CCCCCCNc1ccnc2cc(Cl)ccc12`, the IC50 with Plasmodium falciparum [1] was 0.274 µM; in the experiment with Plasmodium falciparum [3] it was 0.175 µM; in the experiment with Plasmodium falciparum [4] it was 0.263 µM; in the experiment with Plasmodium falciparum [6] it was 0.0629 µM. The results for the “Ratio IC50” value in the experiment on Plasmodium falciparum [2] and in the experiment on Plasmodium falciparum [5] were 4.36 and 1.5, respectively.

Consider `CCN(CC)C1CCC(Nc2ccnc3cc(Cl)ccc23)CC1` (centres undefined), for which the IC50 was 0.0518 µM in the experiment with Plasmodium falciparum [1], 0.032 µM in the experiment with Plasmodium falciparum [3], 0.0576 µM with Plasmodium falciparum [4] and 0.0255 µM in the experiment with Plasmodium falciparum [6]. Further, the “Ratio IC50” value with Plasmodium falciparum [2] came to 2.03; in the experiment with Plasmodium falciparum [5], 1.8.

In the case of `CCN(CC)CCCN(CCCN(CC)CC)c1ccnc2cc(Cl)ccc12`, the IC50 with Plasmodium falciparum [1] stood at 0.128 µM; in the experiment on Plasmodium falciparum [3] it was 0.0966 µM; with Plasmodium falciparum [4] it was 0.186 µM; with Plasmodium falciparum [6], 0.187 µM. Besides, the results for the “Ratio IC50” value with Plasmodium falciparum [2] and in the experiment with Plasmodium falciparum [5] were 0.68 and 1.92, respectively.
